Results from ChEMBL document CHEMBL4130578, “Synthesis, biological evaluation and structure-activity relationship studies of hederacolchiside E and its derivatives as potential anti-Alzheimer agents” (Eur J Med Chem, 2018).
Calls of active or inactive are those of the source. No cut-off for these calls is given here.

Assays:
PC-12 [1] = assay: Cytotoxicity against rat PC12 cells assessed as decrease in cell viability at high concentration after 12 hrs by MTT assay; type: cell-based; conditions: pc-12, 12 h
PC-12 [2] = assay: Cytoprotection against amyloid beta (1 to 42)-induced cell injury in rat PC12 cells assessed as cell viability at 10 uM preincubated for 12 hrs followed by amyloid beta (1 to 42) addition measured after 12 hrs by MTT assay (reference value: 55.3 +/- 1.5%); type: functional; conditions: read-out: Activity
PC-12 [3] = assay: Cytoprotection against amyloid beta (1 to 42)-induced cell injury in rat PC12 cells assessed as cell viability at 50 uM preincubated for 12 hrs followed by amyloid beta (1 to 42) addition measured after 12 hrs by MTT assay (reference value: 55.3 +/- 1.5%); type: functional; conditions: read-out: Activity
PC-12 [4] = assay: Cytoprotection against H2O2-induced cell injury in rat PC12 cells assessed as increase in cell viability preincubated for 12 hrs followed by H2O2 addition measured after 12 hrs by MTT assay; type: functional, cell-based
How it was run: (§1)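 PC12 cells grown in RPMI-1640 with 15% FBS and penicillin/streptomycin, subcultured every 2 days and cultured 8 days before use. Cells seeded at 1 × 10^4/well, after 12 h pretreated with compound 12 h, then exposed to 200 µM H2O2 for 12 h. MTT added for 4 h, formazan dissolved in DMSO, OD 490 nm read. Viability given as % of untreated control, mean ± SD, n = 3, ANOVA with Dunnett's test.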

PC-12 [5] = assay: Cytoprotection against amyloid beta (1 to 42)-induced cell injury in rat PC12 cells assessed as cell viability at 100 uM preincubated for 12 hrs followed by amyloid beta (1 to 42) addition measured after 12 hrs by MTT assay (reference value: 55.3 +/- 1.5%); type: functional; conditions: read-out: Activity
PC-12 [6] = assay: Cytoprotection against H2O2-induced cell injury in rat PC12 cells assessed as increase in cell viability at 1 to 10 uM preincubated for 12 hrs followed by H2O2 addition measured after 12 hrs by MTT assay; type: functional, cell-based; how it was run: as §1
PC-12 [7] = assay: Cytotoxicity against rat PC12 cells assessed as decrease in cell viability at 50 uM after 12 hrs by MTT assay; type: cell-based; conditions: pc-12, 12 h
PC-12 [8] = assay: Cytoprotection against amyloid beta (1 to 42)-induced toxicity in rat PC12 cells assessed as LDH release at 10 uM preincubated with cells followed by amyloid beta (1 to 42) addition measured after 24 hrs by LDH assay (reference value: 153%); type: functional
PC-12 [9] = assay: Cytoprotection against amyloid beta (1 to 42)-induced toxicity in rat PC12 cells assessed as LDH release at 50 uM preincubated with cells followed by amyloid beta (1 to 42) addition measured after 24 hrs by LDH assay (reference value: 153%); type: functional
PC-12 [10] = assay: Cytoprotection against amyloid beta (1 to 42)-induced toxicity in rat PC12 cells assessed as LDH release at 100 uM preincubated with cells followed by amyloid beta (1 to 42) addition measured after 24 hrs by LDH assay (reference value: 153%); type: functional
PC-12 [11] = assay: Cytoprotection against amyloid beta (1 to 42)-induced oxidative damage in rat PC12 cells assessed as intracellular ROS level at 10 uM preincubated with cells followed by amyloid beta (1 to 42) addition measured after 24 hrs by DCFH-DA staining based flow cytometry (reference value: 51.4%); type: functional
PC-12 [12] = assay: Cytoprotection against amyloid beta (1 to 42)-induced oxidative damage in rat PC12 cells assessed as intracellular ROS level at 50 uM preincubated with cells followed by amyloid beta (1 to 42) addition measured after 24 hrs by DCFH-DA staining based flow cytometry (reference value: 51.4%); type: functional
PC-12 [13] = assay: Cytoprotection against amyloid beta (1 to 42)-induced oxidative damage in rat PC12 cells assessed as intracellular ROS level at 100 uM preincubated with cells followed by amyloid beta (1 to 42) addition measured after 24 hrs by DCFH-DA staining based flow cytometry (reference value: 51.4%); type: functional
PC-12 [14] = assay: Cytoprotection against amyloid beta (1 to 42)-induced oxidative damage in rat PC12 cells assessed as reduction in intracellular ROS level preincubated with cells followed by amyloid beta (1 to 42) addition measured after 24 hrs by DCFH-DA staining based flow cytometry; type: functional, cell-based
PC-12 [15] = assay: Cytoprotection against amyloid beta (1 to 42)-induced damage in rat PC12 cells assessed as reduction in intracellular MDA level preincubated with cells followed by amyloid beta (1 to 42) addition measured after 24 hrs by TBA assay; type: functional, cell-based
How it was run: (§2)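 For the MDA readout, PC12 cells were given 40 µM Aβ1-42 for 24 h with or without compound (10, 50, 100 µM). Samples were mixed with two volumes of TBA reagent (0.375% TBA, 15% trichloroacetic acid, 0.1 mM EDTA) and heated at 95 °C for 40 min. After cooling and centrifugation at 3000 × g for 10 min, supernatant A532 was read. Mean ± SD, n = 3.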

PC-12 [16] = assay: Cytoprotection against amyloid beta (1 to 42)-induced damage in rat PC12 cells assessed as intracellular MDA level at 10 uM preincubated with cells followed by amyloid beta (1 to 42) addition measured after 24 hrs by TBA assay; type: functional; how it was run: as §2
PC-12 [17] = assay: Cytoprotection against amyloid beta (1 to 42)-induced damage in rat PC12 cells assessed as intracellular MDA level at 50 uM preincubated with cells followed by amyloid beta (1 to 42) addition measured after 24 hrs by TBA assay; type: functional; how it was run: as §2
PC-12 [18] = assay: Cytoprotection against amyloid beta (1 to 42)-induced damage in rat PC12 cells assessed as intracellular MDA level at 100 uM preincubated with cells followed by amyloid beta (1 to 42) addition measured after 24 hrs by TBA assay; type: functional; how it was run: as §2

C[C@@H]1O[C@@H](O[C@H]2[C@H](O[C@H]3CC[C@]4(C)[C@H]5CC=C6[C@@H]7CC(C)(C)CC[C@]7(C(=O)O[C@@H]7O[C@H](CO)[C@@H](O)[C@H](O)[C@H]7O)CC[C@@]6(C)[C@]5(C)CC[C@H]4C3(C)C)OC[C@H](O[C@@H]3O[C@H](CO)[C@@H](O)[C@H](O)[C@H]3O)[C@@H]2O)[C@H](O)[C@H](O)[C@H]1O
Activity (PC-12 [1]): Toxic
viability at 10 µM (PC-12 [2]): 14.5%
viability at 50 µM (PC-12 [3]): 10.3%

C[C@@H]1O[C@@H](O[C@H]2[C@H](O[C@H]3CC[C@]4(C)[C@H]5CC=C6[C@@H]7CC(C)(C)CC[C@]7(C(=O)O[C@@H]7O[C@H](CO[C@@H]8O[C@H](CO)[C@@H](O[C@@H]9O[C@@H](C)[C@H](O)[C@@H](O)[C@H]9O)[C@H](O)[C@H]8O)[C@@H](O)[C@H](O)[C@H]7O)CC[C@@]6(C)[C@]5(C)CC[C@H]4C3(C)C)OC[C@H](O[C@@H]3O[C@@H](C)[C@H](O)[C@@H](O)[C@H]3O)[C@@H]2O)[C@H](O)[C@H](O)[C@H]1O
Activity (PC-12 [4]): Dose-dependent effect
viability at 10 µM (PC-12 [2]): 61.4%
viability at 50 µM (PC-12 [3]): 68.4%
viability at 100 µM (PC-12 [5]): 74.6%

C[C@@H]1O[C@@H](O[C@H]2[C@H](O[C@H]3CC[C@]4(C)[C@H]5CC=C6[C@@H]7CC(C)(C)CC[C@]7(C(=O)O[C@@H]7O[C@H](CO[C@@H]8O[C@H](CO)[C@@H](O[C@@H]9O[C@@H](C)[C@H](O)[C@@H](O)[C@H]9O)[C@H](O)[C@H]8O)[C@@H](O)[C@H](O)[C@H]7O)CC[C@@]6(C)[C@]5(C)CC[C@H]4C3(C)C)OC[C@H](O[C@@H]3OC[C@@H](O)[C@H](O)[C@H]3O)[C@@H]2O)[C@H](O)[C@H](O)[C@H]1O
Activity (PC-12 [4]): Dose-dependent effect
viability at 10 µM (PC-12 [2]): 52.7%
viability at 50 µM (PC-12 [3]): 55.7%

C[C@@H]1O[C@@H](O[C@H]2[C@H](O[C@H]3CC[C@]4(C)[C@H]5CC=C6[C@@H]7CC(C)(C)CC[C@]7(C(=O)O[C@@H]7O[C@H](CO[C@@H]8O[C@H](CO)[C@@H](O[C@@H]9O[C@@H](C)[C@H](O)[C@@H](O)[C@H]9O)[C@H](O)[C@H]8O)[C@@H](O)[C@H](O)[C@H]7O)CC[C@@]6(C)[C@]5(C)CC[C@H]4C3(C)C)OC[C@H](O[C@@H]3O[C@H](CO)[C@H](O)[C@H](O)[C@H]3O)[C@@H]2O)[C@H](O)[C@H](O)[C@H]1O
Activity (PC-12 [4]): Dose-dependent effect
viability at 10 µM (PC-12 [2]): 52.6%
viability at 50 µM (PC-12 [3]): 58.6%

C[C@@H]1O[C@@H](O[C@H]2[C@H](O[C@H]3CC[C@]4(C)[C@H]5CC=C6[C@@H]7CC(C)(C)CC[C@]7(C(=O)O[C@@H]7O[C@H](CO[C@@H]8O[C@H](CO)[C@@H](O)[C@H](O)[C@H]8O)[C@@H](O)[C@H](O)[C@H]7O)CC[C@@]6(C)[C@]5(C)CC[C@H]4C3(C)C)OC[C@H](O[C@@H]3O[C@H](CO)[C@@H](O)[C@H](O)[C@H]3O)[C@@H]2O)[C@H](O)[C@H](O)[C@H]1O
Activity (PC-12 [1]): Toxic
viability at 10 µM (PC-12 [2]): 29.5%
viability at 50 µM (PC-12 [3]): 19.8%

C[C@@H]1O[C@@H](O[C@H]2[C@H](O)[C@@H](O)[C@H](OC[C@H]3O[C@@H](OC(=O)[C@]45CCC(C)(C)C[C@H]4C4=CC[C@@H]6[C@@]7(C)CC[C@H](O[C@@H]8OC[C@H](O)[C@H](O)[C@H]8O)C(C)(C)[C@@H]7CC[C@@]6(C)[C@]4(C)CC5)[C@H](O)[C@@H](O)[C@@H]3O)O[C@@H]2CO)[C@H](O)[C@H](O)[C@H]1O [CIWUJIANOSIDE C3]
Activity (PC-12 [6]): Active
Activity (PC-12 [7]): Toxic
viability at 10 µM (PC-12 [2]): 55.9%
viability at 50 µM (PC-12 [3]): 69.9%
viability at 100 µM (PC-12 [5]): 79.1%
Activity (PC-12 [8]): 143.7%
Activity (PC-12 [9]): 134.4%
Activity (PC-12 [10]): 126.3%
Activity (PC-12 [11]): 45%
Activity (PC-12 [12]): 30.7%
Activity (PC-12 [13]): 20.6%
Activity (PC-12 [14]): Dose-dependent effect
Activity (PC-12 [15]): Dose-dependent effect
Activity (PC-12 [16]): 2 nmol/mL
Activity (PC-12 [17]): 1.6 nmol/mL
Activity (PC-12 [18]): 1.2 nmol/mL

C[C@@H]1O[C@@H](O[C@H]2[C@H](O[C@H]3CC[C@]4(C)[C@H]5CC=C6[C@@H]7CC(C)(C)CC[C@]7(C(=O)O[C@@H]7O[C@H](CO[C@@H]8O[C@H](CO)[C@@H](O[C@@H]9O[C@@H](C)[C@H](O)[C@@H](O)[C@H]9O)[C@H](O)[C@H]8O)[C@@H](O)[C@H](O)[C@H]7O)CC[C@@]6(C)[C@]5(C)CC[C@H]4C3(C)C)OC[C@H](O[C@@H]3OC[C@H](O)[C@H](O)[C@H]3O)[C@@H]2O)[C@H](O)[C@H](O)[C@H]1O
Activity (PC-12 [4]): Dose-dependent effect
viability at 10 µM (PC-12 [2]): 58.3%
viability at 50 µM (PC-12 [3]): 59.7%

C[C@@H]1O[C@@H](O[C@H]2[C@H](O[C@H]3CC[C@]4(C)[C@H]5CC=C6[C@@H]7CC(C)(C)CC[C@]7(C(=O)O[C@@H]7O[C@H](CO[C@@H]8O[C@H](CO)[C@@H](O[C@@H]9O[C@@H](C)[C@H](O)[C@@H](O)[C@H]9O)[C@H](O)[C@H]8O)[C@@H](O)[C@H](O)[C@H]7O)CC[C@@]6(C)[C@]5(C)CC[C@H]4C3(C)C)OC[C@H](O)[C@@H]2O)[C@H](O)[C@H](O)[C@H]1O [HEDERASAPONIN B]
Activity (PC-12 [6]): Active
Activity (PC-12 [7]): Toxic
viability at 10 µM (PC-12 [2]): 54.3%
viability at 50 µM (PC-12 [3]): 60.3%

C[C@@H]1O[C@@H](O[C@H]2[C@H](O[C@H]3CC[C@]4(C)[C@H]5CC=C6[C@@H]7CC(C)(C)CC[C@]7(C(=O)O[C@@H]7O[C@H](CO[C@@H]8O[C@H](CO)[C@@H](O[C@@H]9O[C@@H](C)[C@H](O)[C@@H](O)[C@H]9O)[C@H](O)[C@H]8O)[C@@H](O)[C@H](O)[C@H]7O)CC[C@@]6(C)[C@]5(C)CC[C@H]4C3(C)C)OC[C@H](O[C@@H]3O[C@H](CO)[C@@H](O)[C@H]3O)[C@@H]2O)[C@H](O)[C@H](O)[C@H]1O
Activity (PC-12 [4]): Dose-dependent effect
viability at 10 µM (PC-12 [2]): 58.5%
viability at 50 µM (PC-12 [3]): 57.9%

C[C@@H]1O[C@@H](O[C@H]2[C@H](O[C@H]3CC[C@]4(C)[C@H]5CC=C6[C@@H]7CC(C)(C)CC[C@]7(C(=O)O[C@@H]7O[C@H](CO[C@@H]8O[C@H](CO)[C@@H](O[C@@H]9O[C@@H](C)[C@H](O)[C@@H](O)[C@H]9O)[C@H](O)[C@H]8O)[C@@H](O)[C@H](O)[C@H]7O)CC[C@@]6(C)[C@]5(C)CC[C@H]4C3(C)C)OC[C@H](O[C@@H]3O[C@H](CO)[C@@H](O)[C@H](O)[C@H]3O)[C@@H]2O)[C@H](O)[C@H](O)[C@H]1O
Activity (PC-12 [4]): Dose-dependent effect
viability at 10 µM (PC-12 [2]): 57%
viability at 50 µM (PC-12 [3]): 65.8%
viability at 100 µM (PC-12 [5]): 70.4%
Activity (PC-12 [8]): 147.4%
Activity (PC-12 [9]): 138.5%
Activity (PC-12 [10]): 126.7%
Activity (PC-12 [11]): 43%
Activity (PC-12 [12]): 35%
Activity (PC-12 [13]): 29.2%
Activity (PC-12 [14]): Dose-dependent effect
Activity (PC-12 [15]): Dose-dependent effect
Activity (PC-12 [16]): 2.5 nmol/mL
Activity (PC-12 [17]): 1.9 nmol/mL
Activity (PC-12 [18]): 1.3 nmol/mL
